Assay results from PMC2225614 (The Journal of General Physiology, 2001).
Numbering of substitutions follows the chain as printed. Like-named read-outs stand apart in the source and are kept apart here.

Experiments:
[1] = target: T1, α-subunit of the bovine retinal rod CNG channel (RETα) (Bos taurus, UniProt Q00194); assay type: biochemical; conditions: for Ki: Ki (apparent affinity)
T1 sequence (Q00194 1-690): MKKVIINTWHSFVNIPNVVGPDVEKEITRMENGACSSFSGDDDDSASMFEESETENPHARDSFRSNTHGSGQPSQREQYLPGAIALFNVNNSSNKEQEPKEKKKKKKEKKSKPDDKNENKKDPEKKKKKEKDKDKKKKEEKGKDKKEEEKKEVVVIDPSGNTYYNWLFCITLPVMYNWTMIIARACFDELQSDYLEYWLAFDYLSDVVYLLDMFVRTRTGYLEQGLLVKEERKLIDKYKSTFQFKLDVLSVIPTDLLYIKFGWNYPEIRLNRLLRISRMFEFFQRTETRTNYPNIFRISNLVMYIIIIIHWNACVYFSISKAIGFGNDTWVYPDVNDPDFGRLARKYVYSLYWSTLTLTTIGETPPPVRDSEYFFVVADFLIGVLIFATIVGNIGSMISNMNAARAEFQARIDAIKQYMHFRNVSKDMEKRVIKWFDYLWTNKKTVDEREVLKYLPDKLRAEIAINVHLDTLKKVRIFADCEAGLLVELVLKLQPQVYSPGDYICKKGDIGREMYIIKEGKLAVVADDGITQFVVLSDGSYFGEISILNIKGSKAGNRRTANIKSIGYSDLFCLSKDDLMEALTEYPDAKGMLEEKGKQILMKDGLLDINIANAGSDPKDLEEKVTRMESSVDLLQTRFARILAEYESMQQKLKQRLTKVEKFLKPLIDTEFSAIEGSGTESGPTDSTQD
How it was run: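 RETα was expressed in oocytes from 50 nl of 50 ng/μl RNA. Inside-out patches were held at −75 mV in symmetrical NaCl/EGTA/EDTA/HEPES, pH 7.5, with solution exchange within 50 ms. Current was normalized to Imax: residual current after 1 min preexposure then 2 mM cGMP, or steady-state current with compound added during 2 mM cGMP. Ki and Hill coefficient came from a modified Hill fit; τa from single-exponential fits; mean ± SEM.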

[2] = target: T1, α-subunit of the bovine retinal rod CNG channel (RETα); assay type: biochemical; conditions: for opening allosteric constant (L): L = Po/(1 − Po)
[3] = target: T2, CHM25 (RETα with H420 substituted with an asparagine) (Bos taurus, UniProt Q00194, H420Q); assay: Genistein inhibition of closed chimeric channel CHM25; assay type: biochemical, bovine/rat; conditions: genistein applied on closed channels
T2 sequence (Q00194 1-690 H420Q): T1 sequence (Q00194 1-690) with H420Q
How it was run: (§1)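 Chimeric RETα/OLFα channels were expressed in Xenopus oocytes (50 nl of 50 ng/μl RNA, 2–7 d), and the vitelline membrane was removed. Inside-out patches were bathed in symmetrical 115 mM NaCl, 5 mM EGTA, 1 mM EDTA, 5 mM HEPES, pH 7.5, held at −75 mV. Test compound was preapplied 1 min to closed channels, then saturating 2 mM cGMP; residual current normalized to Imax.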

[4] = test system: CHM 30 (converse substitution in OLFα background); assay: Genistein inhibition of closed chimeric channel CHM 30; assay type: biochemical, bovine/rat; conditions: closed channels
[5] = test system: CHM17 (RETα with the OLFα cyclic nucleotide–binding domain); assay: Genistein inhibition of closed chimeric channel CHM17; assay type: biochemical, bovine/rat; conditions: closed channels
How it was run: as §1

[6] = test system: CHM18 (OLFα with a RETα cyclic nucleotide–binding domain); assay: Genistein inhibition of closed chimeric channel CHM18; assay type: biochemical, bovine/rat; conditions: closed channels
How it was run: as §1

[7] = test system: CHM16 (switched NH2-terminal domain through part of S1); assay: Genistein inhibition of closed chimeric channel CHM16; assay type: biochemical, bovine/rat; conditions: closed channels; behaved like parent channel
How it was run: as §1

[8] = test system: CHM12 (RETα except for mid-S1 through S4); assay: Genistein inhibition of closed chimeric channel CHM12; assay type: biochemical, bovine/rat; conditions: closed channels
How it was run: as §1

[9] = test system: CHM 14 (OLFα except for mid-S1 through S4); assay: Genistein inhibition of closed chimeric channel CHM 14; assay type: biochemical, bovine/rat; conditions: closed channels
How it was run: as §1

[10] = test system: CHM22 (S5 domain exchanged between RETα and OLFα); assay: Genistein inhibition of closed chimeric channel CHM22; assay type: biochemical, bovine/rat; conditions: closed channels
How it was run: as §1

[11] = test system: CHM 19 (RETα with the OLFα pore); assay: Genistein inhibition of closed chimeric channel CHM 19; assay type: biochemical, bovine/rat; conditions: closed channels
How it was run: as §1

[12] = after genistein application, saturating cGMP

Ki ([1]; closed channels): 4.3 ± 0.9 µM
Ki ([1]; fully activated channels (saturating cGMP)): 84.1 ± 6.8 µM
Hill coefficient of genistein inhibition ([1]; closed channels): 1.97 ± 0.08
dissociation of genistein–PTK from closed channels (time) ([1]; closed channels): > 1 min
residual current, of maximal current ([1]; closed channels pretreated with Ni^2+ and genistein for 1 min): 32.1 ± 3.4%
residual current, of maximal current ([1]; closed channels pretreated with genistein alone): 1.3 ± 0.8%
association time constant (τa) ([1]; closed channels, 10 μM genistein): 9.1 ± 0.4 s
association time constant (τa) ([1]; closed channels, 25 μM genistein): 8.9 ± 0.6 s
association time constant (τa) ([1]; closed channels, 100 μM genistein): 8.6 ± 0.7 s
dissociation time constant ([1]; closed channels, first of two exponentials, 1-s cGMP puffs every 15 s): 66 s
dissociation time constant ([1]; closed channels, second of two exponentials, 1-s cGMP puffs every 15 s): 808 s
association time constant (τa) ([1]; closed channels, single exponential fit, Fig. 2 A, 100 μM genistein): 9.3 s
Hill coefficient of genistein inhibition ([1]; fully activated channels): 1.02 ± 0.03
association time constant (τa) ([1]; fully activated channels, 25 μM genistein): 12.1 ± 0.6 s
association time constant (τa) ([1]; fully activated channels, 100 μM genistein): 12.6 ± 0.7 s
association time constant (τa) ([1]; fully activated channels, 250 μM genistein): 12.6 ± 0.9 s
association time constant (τa) ([1]; fully activated channels, single exponential fit, Fig. 2 B): 13.1 s
dissociation time constant ([1]; fully activated channels, single exponential, after 1 min preexposure): 14.4 s
efficacy of genistein inhibition ([1]; fully activated channels, steady-state current in saturating cGMP): 65 ± 6%
change in cGMP sensitivity ([1]; genistein applied on fully activated channels): fourfold decrease
inhibition at 100 µM ([1]; read-out: inhibition of macroscopic current): 41%
fraction of steady-state current from channels devoid of genistein–PTK ([1]; saturating cGMP plus genistein, Fig. 3 B protocol): < 60%
effect on single-channel current ([2]; 100 μM genistein, saturating cGMP): unaffected
decrease in the average Po ([2]; 100 μM genistein, saturating cGMP, six patches): 39 ± 6%
Po during periods of high activity (bursty pattern) [2, 12]: 0.4–0.9
duration of high-Po periods [2, 12]: 15 to 30 s
duration of silent periods (Po = 0) [2, 12]: 10 to 80 s
single-channel current (i) ([2]; after preexposure to 100 μM genistein, Fig. 6 A): 1.97 pA
single-channel current (i) ([2]; after preexposure to 100 μM genistein, Fig. 6 B): 1.96 pA
Po, intermediate gating mode ([2]; after preexposure to 100 μM genistein, all four patches with this mode): 0.39 ± 0.08
decrease of L compared with control ([2]; in the presence of genistein): 30–1,000 fold
single-channel current (i) ([2]; in the presence of genistein, 2 mM cGMP, −80 mV, Fig. 5 B): 1.97 pA
open probability (Po) ([2]; in the presence of genistein, 2 mM cGMP, −80 mV, Gaussian fit, Fig. 5 B): 0.529
free energy of channel opening (ΔGopening) ([2]; one genistein molecule): 0.24 kcal/mol
opening allosteric constant (L) ([2]; one genistein molecule bound): 0.61
opening allosteric constant (L) ([2]; two genistein molecules bound): 0.02
genistein inhibition [3]: complete inhibition
genistein inhibition [5]: complete inhibition
genistein inhibition [6]: no inhibition
SMILES: O=c1c(-c2ccc(O)cc2)coc2cc(O)cc(O)c12 [genistein]
genistein inhibition [4]: neither substitution introduced genistein inhibition
effect of domain switch on genistein inhibition [7]: had no effect
genistein inhibition [8]: fully inhibited
genistein inhibition [9]: not inhibited
effect of domain exchange on genistein inhibition [10]: did not alter genistein inhibition
effect of domain exchange on genistein inhibition [11]: did not alter genistein inhibition
